# In ChEMBL document CHEMBL4118126, “An orally available, brain-penetrant CAMKK2 inhibitor reduces food intake in rodent model” (Bioorg Med Chem Lett, 2018):
# Tests used:
# [1] = Solubility of the compound in pH 7.4 phosphate buffer saline after 1 hr by chemiluminescence nitrogen detection method; assay type: physicochemical; details: phosphate buffered saline
# Summary of the method: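 Kinetic solubility: 10 mM DMSO stock diluted 1:20 into 10 mM phosphate-buffered saline pH 7.4, equilibrated 1 h at RT, filtered, and filtrate quantified by calibrated flow-injection chemiluminescent nitrogen detection.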
# Insulin receptor = Insulin receptor (Homo sapiens, UniProt P06213); test: Inhibition of INSR (unknown origin)
# Chain of Insulin receptor (P06213 28-758 limits assumed): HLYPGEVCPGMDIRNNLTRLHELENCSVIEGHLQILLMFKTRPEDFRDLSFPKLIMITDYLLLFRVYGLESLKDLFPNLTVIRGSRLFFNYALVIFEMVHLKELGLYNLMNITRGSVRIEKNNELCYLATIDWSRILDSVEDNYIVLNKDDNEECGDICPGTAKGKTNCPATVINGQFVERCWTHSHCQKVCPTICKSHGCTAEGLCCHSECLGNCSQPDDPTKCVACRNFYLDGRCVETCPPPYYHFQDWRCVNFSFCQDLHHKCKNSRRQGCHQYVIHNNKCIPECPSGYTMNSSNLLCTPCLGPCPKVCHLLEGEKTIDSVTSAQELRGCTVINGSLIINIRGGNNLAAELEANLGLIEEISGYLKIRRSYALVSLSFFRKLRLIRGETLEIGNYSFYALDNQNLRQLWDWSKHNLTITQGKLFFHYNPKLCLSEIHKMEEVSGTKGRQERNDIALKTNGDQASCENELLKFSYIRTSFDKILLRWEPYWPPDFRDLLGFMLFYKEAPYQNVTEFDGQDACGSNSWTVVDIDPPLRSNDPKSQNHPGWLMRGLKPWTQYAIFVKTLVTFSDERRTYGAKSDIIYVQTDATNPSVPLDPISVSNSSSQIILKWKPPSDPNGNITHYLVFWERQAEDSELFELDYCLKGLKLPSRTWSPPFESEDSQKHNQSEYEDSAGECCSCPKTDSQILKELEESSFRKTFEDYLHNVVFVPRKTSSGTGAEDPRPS
# Chain of Insulin receptor (P06213 763-1382 limits assumed): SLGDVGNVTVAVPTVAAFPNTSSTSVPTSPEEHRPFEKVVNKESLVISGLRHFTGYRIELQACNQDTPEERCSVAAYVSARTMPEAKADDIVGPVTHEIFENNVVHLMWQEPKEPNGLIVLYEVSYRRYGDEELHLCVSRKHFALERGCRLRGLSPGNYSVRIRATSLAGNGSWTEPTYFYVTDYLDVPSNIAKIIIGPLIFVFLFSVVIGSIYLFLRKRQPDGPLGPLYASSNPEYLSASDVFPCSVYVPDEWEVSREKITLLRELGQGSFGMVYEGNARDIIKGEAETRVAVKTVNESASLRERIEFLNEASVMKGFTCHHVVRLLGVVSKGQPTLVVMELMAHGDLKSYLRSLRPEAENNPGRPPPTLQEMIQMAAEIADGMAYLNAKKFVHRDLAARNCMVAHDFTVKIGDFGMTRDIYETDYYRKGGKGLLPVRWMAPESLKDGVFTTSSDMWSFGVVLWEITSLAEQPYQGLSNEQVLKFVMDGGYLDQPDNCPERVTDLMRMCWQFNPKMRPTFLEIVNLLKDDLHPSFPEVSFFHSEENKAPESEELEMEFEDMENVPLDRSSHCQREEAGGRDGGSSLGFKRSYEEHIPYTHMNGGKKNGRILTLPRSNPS
# [2] = target: T1, Discoidin domain-containing receptor 2 (Homo sapiens, UniProt Q16832); test: Inhibition of DDR2 (unknown origin)
# T1 sequence (Q16832 whole entry): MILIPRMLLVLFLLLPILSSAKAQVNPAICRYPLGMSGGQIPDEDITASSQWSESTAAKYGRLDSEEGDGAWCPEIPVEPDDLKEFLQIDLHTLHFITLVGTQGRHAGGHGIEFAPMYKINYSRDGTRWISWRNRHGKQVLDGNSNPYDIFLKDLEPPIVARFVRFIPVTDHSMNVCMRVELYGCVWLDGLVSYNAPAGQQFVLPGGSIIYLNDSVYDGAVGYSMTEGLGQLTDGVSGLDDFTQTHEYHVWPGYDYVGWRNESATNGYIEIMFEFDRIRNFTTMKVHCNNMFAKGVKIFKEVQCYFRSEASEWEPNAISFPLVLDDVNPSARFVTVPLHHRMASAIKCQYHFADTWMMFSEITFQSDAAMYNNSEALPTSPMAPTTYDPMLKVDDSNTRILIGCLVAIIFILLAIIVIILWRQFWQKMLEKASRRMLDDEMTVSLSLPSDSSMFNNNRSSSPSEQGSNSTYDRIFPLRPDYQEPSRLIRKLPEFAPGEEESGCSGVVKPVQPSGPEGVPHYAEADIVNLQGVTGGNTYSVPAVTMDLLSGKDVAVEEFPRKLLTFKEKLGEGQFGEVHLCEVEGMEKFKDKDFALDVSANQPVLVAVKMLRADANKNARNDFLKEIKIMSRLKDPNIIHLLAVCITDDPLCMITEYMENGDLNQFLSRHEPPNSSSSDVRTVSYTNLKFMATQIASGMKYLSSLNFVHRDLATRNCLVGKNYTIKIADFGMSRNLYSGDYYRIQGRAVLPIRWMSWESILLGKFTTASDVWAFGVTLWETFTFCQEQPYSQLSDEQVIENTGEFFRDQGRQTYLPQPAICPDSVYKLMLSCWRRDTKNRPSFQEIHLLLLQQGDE
# Aurora kinase A = target: T2, Aurora kinase A (Homo sapiens, UniProt O14965); test: Inhibition of aurora A (unknown origin)
# T2 sequence (O14965 whole entry): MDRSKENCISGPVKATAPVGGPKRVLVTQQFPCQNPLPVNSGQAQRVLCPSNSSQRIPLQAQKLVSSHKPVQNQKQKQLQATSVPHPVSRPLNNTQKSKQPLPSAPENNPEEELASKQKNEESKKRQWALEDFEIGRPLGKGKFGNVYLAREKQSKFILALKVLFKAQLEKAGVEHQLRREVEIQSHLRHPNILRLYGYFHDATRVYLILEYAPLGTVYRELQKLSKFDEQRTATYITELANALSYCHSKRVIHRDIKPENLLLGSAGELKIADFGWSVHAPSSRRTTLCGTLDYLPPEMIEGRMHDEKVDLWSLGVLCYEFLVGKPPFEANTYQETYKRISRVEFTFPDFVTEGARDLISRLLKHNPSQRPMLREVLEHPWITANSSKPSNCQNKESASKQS
# [3] = target: T3, Inhibitor of nuclear factor kappa-B kinase subunit alpha (Homo sapiens, UniProt O15111); test: Inhibition of IKK1 (unknown origin)
# T3 sequence (O15111 whole entry): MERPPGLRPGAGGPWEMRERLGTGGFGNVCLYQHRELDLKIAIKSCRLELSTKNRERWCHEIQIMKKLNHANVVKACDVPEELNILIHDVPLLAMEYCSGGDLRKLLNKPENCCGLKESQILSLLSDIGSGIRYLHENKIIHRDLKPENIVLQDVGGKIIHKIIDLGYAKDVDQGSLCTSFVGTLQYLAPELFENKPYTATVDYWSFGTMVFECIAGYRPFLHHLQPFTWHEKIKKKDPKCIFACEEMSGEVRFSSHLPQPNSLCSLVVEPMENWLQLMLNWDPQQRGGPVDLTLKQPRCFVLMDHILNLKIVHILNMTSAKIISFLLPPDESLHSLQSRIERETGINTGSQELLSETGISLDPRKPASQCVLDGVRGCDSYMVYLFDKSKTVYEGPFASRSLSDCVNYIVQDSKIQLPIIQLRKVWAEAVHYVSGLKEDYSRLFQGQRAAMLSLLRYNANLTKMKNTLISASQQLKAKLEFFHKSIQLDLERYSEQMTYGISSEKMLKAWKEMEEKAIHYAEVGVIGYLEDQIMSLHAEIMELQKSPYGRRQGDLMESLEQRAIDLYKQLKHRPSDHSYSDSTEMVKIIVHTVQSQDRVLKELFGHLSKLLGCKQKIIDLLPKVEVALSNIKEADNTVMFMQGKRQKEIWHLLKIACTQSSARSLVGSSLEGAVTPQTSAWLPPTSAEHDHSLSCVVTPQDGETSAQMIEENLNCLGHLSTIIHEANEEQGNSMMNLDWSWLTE
# [4] = target: Calcium/calmodulin-dependent protein kinase kinase 2 (Homo sapiens, UniProt Q96RR4); test: Inhibition of full-length human GST-tagged CAMKK2 using 5FAM-AKPKGNKDYHLQTCCGSLAYRRR-amide as substrate preincubated for 30 mins followed by substrate addition measured after 120 mins by fluorescence polarization assay
# Chain of Calcium/calmodulin-dependent protein kinase kinase 2 (Homo sapiens, UniProt Q96RR4) (Q96RR4 whole entry): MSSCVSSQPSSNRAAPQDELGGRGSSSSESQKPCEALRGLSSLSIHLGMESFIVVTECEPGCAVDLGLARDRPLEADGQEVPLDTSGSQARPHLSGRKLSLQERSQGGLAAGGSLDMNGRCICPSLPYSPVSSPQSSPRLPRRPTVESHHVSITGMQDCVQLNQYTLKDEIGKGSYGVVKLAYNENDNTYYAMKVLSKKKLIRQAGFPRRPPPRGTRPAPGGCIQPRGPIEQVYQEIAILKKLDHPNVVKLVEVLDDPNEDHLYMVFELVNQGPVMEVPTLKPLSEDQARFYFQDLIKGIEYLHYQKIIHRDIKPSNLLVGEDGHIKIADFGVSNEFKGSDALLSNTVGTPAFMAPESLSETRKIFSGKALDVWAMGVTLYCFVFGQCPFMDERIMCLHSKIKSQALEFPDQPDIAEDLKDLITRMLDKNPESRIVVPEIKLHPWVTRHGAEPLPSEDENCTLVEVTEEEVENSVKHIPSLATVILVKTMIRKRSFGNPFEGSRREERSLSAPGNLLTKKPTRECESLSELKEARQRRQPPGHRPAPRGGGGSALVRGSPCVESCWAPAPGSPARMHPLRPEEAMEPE
# [5] = target: Mitogen-activated protein kinase 8 (Homo sapiens, UniProt P45983); test: Inhibition of JNK1 (unknown origin)
# Chain of Mitogen-activated protein kinase 8 (P45983 whole entry): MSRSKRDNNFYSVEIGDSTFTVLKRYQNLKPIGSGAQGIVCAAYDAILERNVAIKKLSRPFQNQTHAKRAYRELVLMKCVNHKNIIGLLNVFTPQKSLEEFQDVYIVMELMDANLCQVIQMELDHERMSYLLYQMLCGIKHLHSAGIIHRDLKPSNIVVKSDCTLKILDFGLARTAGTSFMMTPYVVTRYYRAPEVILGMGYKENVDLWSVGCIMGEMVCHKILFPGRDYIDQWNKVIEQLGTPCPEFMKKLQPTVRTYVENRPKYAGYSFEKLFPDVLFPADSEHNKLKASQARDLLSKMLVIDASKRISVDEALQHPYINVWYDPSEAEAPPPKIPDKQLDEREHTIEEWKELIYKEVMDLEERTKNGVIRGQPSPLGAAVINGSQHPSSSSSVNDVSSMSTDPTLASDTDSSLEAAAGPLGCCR
# [6] = target: Calcium/calmodulin-dependent protein kinase kinase 2 (Mus musculus, UniProt Q8C078); test: Inhibition of CAMKK2 in mouse N39 cells assessed as decrease in AMPKalpha phosphorylation at T172 preincubated for 80 mins followed by […] addition by ELISA; assay type: cell-based
# Chain of Calcium/calmodulin-dependent protein kinase kinase 2 (Mus musculus, UniProt Q8C078) (Q8C078 whole entry): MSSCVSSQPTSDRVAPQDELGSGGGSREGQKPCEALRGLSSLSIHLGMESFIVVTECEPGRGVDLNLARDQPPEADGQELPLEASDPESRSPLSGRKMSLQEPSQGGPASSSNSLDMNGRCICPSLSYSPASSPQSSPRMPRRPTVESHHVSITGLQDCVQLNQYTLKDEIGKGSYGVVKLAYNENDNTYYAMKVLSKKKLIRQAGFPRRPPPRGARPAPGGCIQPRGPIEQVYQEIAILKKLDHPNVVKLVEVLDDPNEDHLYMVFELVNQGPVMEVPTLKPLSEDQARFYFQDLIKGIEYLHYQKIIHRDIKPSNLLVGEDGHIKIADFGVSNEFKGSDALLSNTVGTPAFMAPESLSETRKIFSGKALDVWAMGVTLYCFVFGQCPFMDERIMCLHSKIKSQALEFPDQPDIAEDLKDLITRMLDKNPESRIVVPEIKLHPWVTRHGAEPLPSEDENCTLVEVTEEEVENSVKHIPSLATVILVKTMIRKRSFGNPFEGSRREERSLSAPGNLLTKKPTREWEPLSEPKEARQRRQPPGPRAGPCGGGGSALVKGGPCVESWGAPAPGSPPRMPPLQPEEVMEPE
# Summary of the method: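 Mouse N39 cells seeded ~1000 cells/well, cultured overnight at 37°C, 5% CO2, then exposed to compound in DMSO for 80 min before ionomycin stimulation ([…] as added). Cells were lysed in extraction buffer for 30 min on ice, then diluted into ice-cold lysis buffer containing protease and phosphatase inhibitors for MSD read-out.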
# [7] = target: Phosphatidylinositol 4,5-bisphosphate 3-kinase catalytic subunit gamma isoform (Homo sapiens, UniProt P48736); test: Inhibition of PI3Kgamma (unknown origin)
# Chain of Phosphatidylinositol 4,5-bisphosphate 3-kinase catalytic subunit gamma isoform (P48736 whole entry, canonical isoform): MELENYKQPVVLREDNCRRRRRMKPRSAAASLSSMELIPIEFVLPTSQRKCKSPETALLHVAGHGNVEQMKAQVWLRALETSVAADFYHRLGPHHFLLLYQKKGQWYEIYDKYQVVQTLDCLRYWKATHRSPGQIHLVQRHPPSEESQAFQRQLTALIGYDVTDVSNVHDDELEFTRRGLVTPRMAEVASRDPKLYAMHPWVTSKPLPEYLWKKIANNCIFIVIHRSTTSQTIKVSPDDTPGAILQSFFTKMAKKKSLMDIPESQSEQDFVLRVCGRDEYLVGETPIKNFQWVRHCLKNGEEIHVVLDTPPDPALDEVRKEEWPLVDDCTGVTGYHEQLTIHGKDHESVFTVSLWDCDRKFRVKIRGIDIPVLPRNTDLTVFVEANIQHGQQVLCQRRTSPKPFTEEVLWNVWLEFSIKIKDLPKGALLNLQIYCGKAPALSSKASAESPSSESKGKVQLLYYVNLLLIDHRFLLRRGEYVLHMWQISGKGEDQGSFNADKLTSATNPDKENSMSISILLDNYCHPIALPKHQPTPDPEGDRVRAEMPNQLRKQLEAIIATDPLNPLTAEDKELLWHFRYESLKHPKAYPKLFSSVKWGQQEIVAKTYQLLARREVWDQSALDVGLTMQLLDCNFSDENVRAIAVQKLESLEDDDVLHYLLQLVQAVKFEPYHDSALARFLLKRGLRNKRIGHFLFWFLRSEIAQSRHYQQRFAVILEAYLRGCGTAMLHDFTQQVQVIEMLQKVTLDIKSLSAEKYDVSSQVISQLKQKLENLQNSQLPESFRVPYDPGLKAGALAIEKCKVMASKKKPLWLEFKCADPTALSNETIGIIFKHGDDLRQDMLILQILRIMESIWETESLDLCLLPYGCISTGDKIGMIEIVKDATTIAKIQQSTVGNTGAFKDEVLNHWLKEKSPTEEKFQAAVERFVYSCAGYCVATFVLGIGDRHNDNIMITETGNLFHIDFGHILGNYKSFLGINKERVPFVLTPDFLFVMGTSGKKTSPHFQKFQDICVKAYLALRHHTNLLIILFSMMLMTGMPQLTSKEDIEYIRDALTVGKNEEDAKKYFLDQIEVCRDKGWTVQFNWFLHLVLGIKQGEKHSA
# [8] = target: Glycogen synthase kinase-3 beta (Homo sapiens, UniProt P49841); test: Inhibition of GSK3beta (unknown origin)
# Chain of Glycogen synthase kinase-3 beta (P49841 whole entry): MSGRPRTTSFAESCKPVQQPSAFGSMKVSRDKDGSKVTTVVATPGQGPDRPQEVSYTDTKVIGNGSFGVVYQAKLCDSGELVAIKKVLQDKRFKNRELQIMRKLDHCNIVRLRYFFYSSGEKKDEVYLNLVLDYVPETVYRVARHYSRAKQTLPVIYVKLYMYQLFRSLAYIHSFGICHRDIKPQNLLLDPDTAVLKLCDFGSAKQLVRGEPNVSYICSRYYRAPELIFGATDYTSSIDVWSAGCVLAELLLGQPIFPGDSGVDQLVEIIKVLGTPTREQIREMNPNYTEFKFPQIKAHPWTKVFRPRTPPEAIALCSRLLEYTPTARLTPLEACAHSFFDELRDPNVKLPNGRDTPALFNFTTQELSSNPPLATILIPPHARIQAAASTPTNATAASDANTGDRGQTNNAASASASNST
# [9] = Ratio of drug level in brain to plasma in CD rat at 10 mg/kg, po; assay type: ADME, organism-based; details: read-out: BPR
# [10] = Cmax in CD rat at 10 mg/kg, po; assay type: ADME, organism-based; parameters: dose 10 mg/kg, route oral; details: in vivo
# Rattus norvegicus [11] = test: Inhibition of ghrelin-induced food intake in Sprague-Dawley rat at 30 mg/kg, po administered 1 hr followed by ghrelin addition measured for 4 hrs relative to control; assay type: functional
# Rattus norvegicus [12] = test: Reduction of food intake in Sprague-Dawley rat at 30 mg/kg, po administered 1 hr measured for 4 hrs; assay type: ADME, organism-based; details: in vivo
# [13] = Cmax in CD rat at 30 mg/kg, po; assay type: ADME, organism-based; parameters: dose 30 mg/kg, route oral; details: in vivo
# [14] = Ratio of drug level in brain to plasma in CD rat at 30 mg/kg, po; assay type: ADME, organism-based; details: read-out: BPR
Compound,solubility at 1 h [1],IC50 (Insulin receptor; read-out: IC50),IC50 (Insulin receptor; read-out: pIC50 (converted)),IC50 [2],IC50 (Aurora kinase A),IC50 [3],IC50 [4],IC50 [5],IC50 [6],IC50 [7],IC50 [8],Kp [9],Cmax [10],inhibition in vivo at 30 mg/kg (Rattus norvegicus [11]),Activity (Rattus norvegicus [12]),Cmax [13],Kp [14]
Cc1cc(OCCN2CCOCC2)ccc1-c1cc2c(-c3ccc(C#N)cc3)ccnc2[nH]1,9 µM,> 10000 nM,> 10000 nM,> 10000 nM,> 10000 nM,> 31600 nM,100 to 251 nM,20000 nM,7940 nM,–,–,–,–,–,–,–,–
COc1ccc(-c2ccccc2)cc1Nc1nccc(-c2ccc(C(N)=O)cc2)n1,7 µM,–,–,–,–,–,12.6 to 251 nM,> 10000 nM,> 10000 nM,7940 nM,> 25100 nM,–,–,–,–,–,–
COc1ccccc1-c1cc2c(-c3ccc(C(N)=O)c(C4CCCC4)c3)ccnc2[nH]1,7 µM,–,794 nM,–,–,2510 nM,2 nM,2000 nM,100 nM,–,–,3.2,35 ng/mL,–,–,–,–
Cc1cc(OCCN2CCOCC2)ccc1-c1cc2c(-c3ccc(C#N)c(C(C)C)c3)ccnc2[nH]1,< 1 µM,> 10000 nM,> 10000 nM,> 10000 nM,> 10000 nM,> 25100 nM,6.31 nM,> 10000 nM,501 nM,–,–,–,–,40%,Non-Toxic,964 ng/mL,0.9
Cc1ccc(CN2CCOCC2)cc1-c1cc2c(-c3ccc(C#N)c(C(C)C)c3)ccnc2[nH]1,1 µM,> 10000 nM,> 10000 nM,> 10000 nM,> 10000 nM,2510 nM,12.6 nM,7940 nM,398 nM,–,–,–,–,–,–,127 ng/mL,0.6
Cc1ccc(CN2CCOCC2)cc1-c1cc2c(-c3ccc(C#N)cc3)ccnc2[nH]1,2 µM,> 10000 nM,> 10000 nM,> 10000 nM,> 10000 nM,> 25100 nM,79.4 to 398 nM,> 10000 nM,2510 nM,–,–,–,–,–,–,–,–
Cc1ccc(-c2ccccc2)cc1Nc1nccc(-c2ccc(C(N)=O)cc2)n1,4 µM,–,–,–,–,–,31.6 to 501 nM,> 10000 nM,3980 nM,> 10000 nM,> 25100 nM,–,–,–,–,–,–
COc1ccccc1Nc1nccc(-c2ccc(C(N)=O)cc2)n1,< 1 µM,–,–,–,–,–,100 to 1260 nM,2000 nM,> 10000 nM,> 10000 nM,> 25100 nM,–,–,–,–,–,–
COc1ccccc1Nc1ncc(F)c(-c2ccc(C(=O)O)c(C(C)C)c2)n1,97 µM,–,–,–,–,–,1 to 7.94 nM,3160 nM,398 nM,6310 nM,7940 nM,–,–,–,–,–,–
Cc1cc(OCCN2CCOCC2)ccc1-c1cc2c(-c3ccc(C(N)=O)c(C(C)C)c3)ccnc2[nH]1,4 µM,–,398 nM,–,–,2510 nM,0.794 to 7.94 nM,2000 nM,63.1 nM,–,–,–,–,–,–,374 ng/mL,0.6
COc1ccccc1Nc1nccc(-c2ccc(C(=O)O)cc2)n1,> 444 µM,–,–,–,–,–,200 to 1580 nM,5010 nM,> 10000 nM,3980 nM,> 25100 nM,–,–,–,–,–,–
NC(=O)c1ccc(-c2ccnc(Nc3cccc(-c4ccccc4)c3)n2)cc1,3 µM,–,–,–,–,–,7.94 to 25.1 nM,1000 nM,631 nM,100 nM,31.6 nM,–,–,–,–,–,–
